The list is not random: actives were taken first. Their share in the collection is about 4.8%.
HSF1 activator – increases HSF-1 driven luciferase reporter signal; NIH3T3-HGL HSF-1 luciferase reporter, MG132, 8 h; 100% = twice DMSO control signal; activation, % at 9 µM; 300,000 compounds, 1.7% hits;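 active = mean replicate activation of at least 50% with a set share of replicates each reaching 50%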;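 also: 0% = median of the neutral control wells and 100% = twice that signal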
T cruzi inh – blocks replication of Trypanosoma cruzi; inhibition, % (test concentration not listed); T. cruzi beta-gal in NIH3T3, luminescence, 90 h; 300,000 compounds, 1.4% hits;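 active = mean inhibition across valid replicates above about 55%, limit read from the data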;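 also: signal also drops with host cell toxicity which is not excluded here; 0% = plate median of DMSO wells and 100% = zero luminescence signal; higher percent means less beta-gal luminescence so fewer parasites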
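System: mouse NIH/3T3 fibroblasts infected with β-gal-expressing T. cruzi Tulahuen C4 / Input: NIH/3T3 cells, 5,000 per well / Buffer or medium: Low-serum DMEM with 2% FBS / Probe or stimulus: 5000 reporter trypomastigotes per well / Schedule: ≥90 h infection period, 3 h prior cell attachment / Measured by: GalScreen luminescence, 60 min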
697 NFkB inh – lowers PMA/ionomycin-induced NF-kB signal in 697 B cells. 330,000 compounds, 0.33% hits. 697 B-cell NF-kB luciferase reporter, 16 h. inhibition, % at 4 µM; in the data active = inhibition above about 35%
HSF1 inh – HSF1 inhibition. NIH3T3-HGL HSE-luciferase, MG132-induced, luminescence 8 h; active compounds read low. 300,000 compounds, 0.77% hits. AID 2098. activity change, negative = inhibition, % at 7.5 µM (by protocol);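 active = more than half of replicate wells show activity change below -50%, luminescence cut by over half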;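 also: luciferase reports HSF-1 transcriptional activity via heat shock element; 0% = median of DMSO wells and -100% = zero luminescence signal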
Jurkat NFkB inh – inhibitors of the PMA/ionomycin-induced NF-kB reporter in Jurkat cells. 330,000 compounds, 0.53% hits. inhibition, % at 4 µM. PMA/ionomycin-induced NF-kB luciferase reporter, luminescence. AID 435003; in the data active = inhibition above about 50%
GPR7 antagonist – antagonists of human GPR7 (neuropeptides B/W receptor 1); 290,000 compounds, 1.1% hits; GPR7-expressing cells, fluorescence antagonist assay; P48145; inhibition, % at 4.4 µM; in the data active = inhibition above about 16%, passing the limit was not always enough;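 also: cells stimulated with the agonist NPW; 0% = agonist with vehicle and 100% = vehicle without agonist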
Target sequence (P48145 whole entry, looked up): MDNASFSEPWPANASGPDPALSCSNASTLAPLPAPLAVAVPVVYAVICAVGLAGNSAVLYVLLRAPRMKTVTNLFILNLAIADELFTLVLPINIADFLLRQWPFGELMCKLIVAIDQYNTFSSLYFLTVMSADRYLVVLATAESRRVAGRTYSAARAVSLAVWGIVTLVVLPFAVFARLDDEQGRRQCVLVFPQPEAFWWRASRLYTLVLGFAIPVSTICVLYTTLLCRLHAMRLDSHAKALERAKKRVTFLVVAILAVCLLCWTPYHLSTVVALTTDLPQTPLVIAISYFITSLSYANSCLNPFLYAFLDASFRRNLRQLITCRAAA
* = called active by the depositor; . = not tested or not shown.

SMILES	HSF1 activator	T cruzi inh	697 NFkB inh	HSF1 inh	Jurkat NFkB inh	GPR7 antagonist
CC(=O)N(C)C1=C(O)c2ccccc2C(=O)C1=O	-92	-12	23	-90*	14	-5
O=P(c1ccccc1)(c1ccccc1)C(O)c1ccc(Br)cc1 (stereo not drawn)	-2	-15	-18	-3	-13	13
Brc1ccc(COc2cccc3cccnc23)cc1	65*	2	-55	40	-73	.
COC(=O)Cc1[nH]nc2c1C(c1ccc(O)c(OC)c1)C(C#N)=C(N)O2 (stereo not drawn)	0	1	-54	-7	13	-8
CCn1c(C)nc2cc(C(=O)NNC(=O)[C@@H](NC(=O)c3cc(OC)cc(OC)c3)C(C)C)ccc21	.	.	4	.	-1	.
CCN1CCN(C(=O)c2cc(S(=O)(=O)N3CCCCC3)ccc2Cl)CC1	-18	5	19	-3	11	-7
Cc1ccc(/C=N/NC(=O)c2ccccc2OCc2ccc(F)cc2)o1	2	27	-3	3	-13	2
Fc1ccc(Nc2nc(N/N=C/c3ccco3)nc(N3CCCCC3)n2)cc1	28	60*	9	5	9	-13
CCn1cc(C(=O)NCCCN2CCC(C)CC2)c(=O)c2cc(S(=O)(=O)N3CCOCC3)ccc21	0	5	-6	-3	-2	1
CCN1CCc2c(C#N)c(N3CCCCC3)nc(N3CCOCC3)c2C1	-35	49	18	-11	-10	9
c1ccc(COc2ccc(OCCN3CCCCC3)cc2)cc1	14	41	-26	-1	-21	-1
CC(=O)Nc1cccc(NC(=O)CSc2ncc(-c3ccc(Cl)cc3)n2Cc2ccco2)c1	-5	-2	-8	3	-5	37*
CCOC(=O)N/N=C/c1c(C)nn(-c2ccccc2Cl)c1Cl	34	-13	-57	3	-20	-3
Cc1cc(=O)[nH]c(SCC(=O)c2ccc(F)c(C)c2)n1	3	-8	-15	-5	-13	-4
CNC(=S)N/N=C/c1c(Cl)cccc1Cl	-67	2	-3	-59*	-17	-21
COc1ccc(/C=C(\C#N)c2nc3ccccc3[nH]2)cc1O	85*	-1	20	60	-120	5
COc1ccc(OCCOc2ccc(S(=O)(=O)N3CCCC3)cc2[N+](=O)[O-])cc1	.	.	27	.	1	.
CCOc1ccc(NCc2nnc(SCC(=O)Nc3nc(-c4ccccc4)cs3)n2-c2ccccc2)cc1	-68	11	-1	-67*	6	-12
CCOc1ccc(NC(=O)c2ccco2)c([N+](=O)[O-])c1	54*	-5	-114	24	-52	-4
CCC(=O)Nc1ccc(-c2ccc(N3CCC(C)CC3)nn2)cc1	-5	15	-152	-16	-54	-9
COc1ccccc1N1CCN(C(=O)c2ccc3c(=O)n(Cc4ccco4)c(=S)[nH]c3c2)CC1	88*	-2	-4	49	2	-2
CCCCOc1ccc(N2CC(C(=O)NCCc3ccc(OC)c(OC)c3)CC2=O)cc1 (stereo not drawn)	-87	10	0	-82*	7	-6
Cc1cc(OCC(=O)NCCCN2CCOCC2)c2c(C)cc(=O)oc2c1	-20	-3	5	-4	4	-11
CC(=O)Nc1ccc(S(=O)(=O)NCc2ccc(C(=O)NCc3ccc4c(c3)OCO4)cc2)cc1	-72	-1	4	-62*	1	-3
Cc1cccc(NC(=O)c2cccc3c2-c2ccccc2C3=O)n1	32	4	0	-4	4	-18
SMILES	HSF1 activator	T cruzi inh	697 NFkB inh	HSF1 inh	Jurkat NFkB inh	GPR7 antagonist
CC(C)C[C@H]1CN=C(Nc2ccccc2)N1CCC1CCCC1	-11	16	15	-2	7	24
O=C(NCc1cccs1)c1cc(-c2ccncc2)nc2ccc(Br)cc12	-4	55*	10	6	9	-9
CC(=O)C1=C(O)CC(c2ccccc2)CC1=NCCc1c(C)[nH]c2ccc(C)cc12 (stereo not drawn)	-8	16	-11	2	-4	-4
COc1cc(C(=O)N/N=C(\c2ccccc2)c2ccccn2)cc(OC)c1OC	-1	55*	-33	7	18	-8
Cc1ccc(S(=O)(=O)c2c(N)n(Cc3ccco3)c3nc4ccccc4nc23)cc1C	73*	8	7	50	22	0
CCOC(=O)N1CCC(N2CCCC(C(=O)c3cc(F)ccc3OC)C2)CC1 (stereo not drawn)	9	59*	9	7	5	-6
COc1cc2c(cc1OC)C(C)N(C(=O)c1ccc(Cl)c(S(=O)(=O)N3CCCCC3)c1)CC2 (stereo not drawn)	-2	17	-50	0	4	-5
CCOc1ccccc1NC(=S)NCCc1ccc(F)cc1	0	-17	4	1	-4	-3
CSc1ccc(C2c3[nH]c4ccccc4c3CCN2C(=O)c2cc(C)n(C)n2)cc1 (stereo not drawn)	53*	53	-80	37	-73	4
FC(F)Sc1ccc(-n2cc(-c3ccccc3)[n+]3c2CCC3)cc1	5	-14	-11	-6	10	-7
COc1ccc(C(=O)N2CCN(c3ccc(C)c(C)c3)CC2)cc1OC	11	2	-6	5	-2	20*
COCCCC1CCN(C(=O)C2CCC(=O)N(CC3CCCCC3)C2)CC1 (stereo not drawn)	-15	0	-1	-8	2	-4
Cc1nc([N+](=O)[O-])c(Br)n1CC(=O)c1ccc2ccccc2c1	159*	23	12	118	15	9
COc1ccc(CCNC(=O)c2cc(S(=O)(=O)N3CCCCC3)ccc2Cl)cc1	.	.	-6	.	-4	.
O=C(C[n+]1cc(-c2ccccc2)n2c1CCCCC2)c1ccc(Cl)cc1	-28	38	6	-15	12	8
OC(CN1CCN(Cc2ccccc2)CC1)c1ccccc1 (stereo not drawn)	-8	38	18	-2	5	-10
Cc1ccc(/C=C/C(=O)c2ccccc(=O)c2O)cc1C	76*	59*	.	43	.	-6
CCn1ncc(Br)c1C(=O)Nc1ccc(-c2ccno2)cc1	-10	-2	-8	-5	-1	-9
Cc1c(C(=O)Nc2ccccn2)oc2ccccc12	41	-15	-66	23	-119	-1
O=C(/C=C\c1ccc(-c2ccccc2)o1)c1ccccc1	-28	46	3	-19	-15	3
NC(=O)CC(NC(=O)Cc1ccc(Br)cc1)c1ccc(NCCOc2ccccc2)c([N+](=O)[O-])c1 (stereo not drawn)	20	1	-9	4	12	.
C/C(=N\NC(=O)c1c(Br)cnn1C)c1ccc(NC(=O)c2ccc(F)cc2)cc1	6	-8	-88	-6	-43	-8
CCOc1ccccc1C(=O)NCC(=O)N1CCC(C)CC1	.	.	-2	.	-19	.

Assay outcomes (PubChem)
